This note sets out measurements from PubChem BioAssay AID2204 (Vanderbilt High Throughput Screening Facility, 2009).

Assay in all cases: ACh EC20 potentiation across mAChRs – cell-based, calcium flux, selectivity assay for M5 allosteric modulator project, profiling panel (AID 2204)
Common to all, as to conditions: CHO-K1 mAChR panel, Fluo-4 calcium flux
For orientation: Calcium flux is commonly read through the fluorescence of an indicator in the cells.

The target in assay [1] is Muscarinic acetylcholine receptor M3 (Homo sapiens) (UniProt P20309). A digest of the protocol:
(§1)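 System: transfected CHO-K1 cell lines; timing: compound pre-incubation 1.5 min, acetylcholine stimulation 50 s, at 25 °C; detection: intracellular calcium mobilization measurement; medium: HBSS buffer, pH 7.4, with 2.5 mM probenecid, 20 mM HEPES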

For assay [2], the target named is Muscarinic acetylcholine receptor M5 (Homo sapiens) (UniProt P08912). In a few lines: as §1
The target of assay [3] is Muscarinic acetylcholine receptor M1 (Rattus norvegicus) (UniProt P08482). In a few lines: as §1
Muscarinic acetylcholine receptor M1 (Rattus norvegicus), sequence (P08482 whole entry, looked up): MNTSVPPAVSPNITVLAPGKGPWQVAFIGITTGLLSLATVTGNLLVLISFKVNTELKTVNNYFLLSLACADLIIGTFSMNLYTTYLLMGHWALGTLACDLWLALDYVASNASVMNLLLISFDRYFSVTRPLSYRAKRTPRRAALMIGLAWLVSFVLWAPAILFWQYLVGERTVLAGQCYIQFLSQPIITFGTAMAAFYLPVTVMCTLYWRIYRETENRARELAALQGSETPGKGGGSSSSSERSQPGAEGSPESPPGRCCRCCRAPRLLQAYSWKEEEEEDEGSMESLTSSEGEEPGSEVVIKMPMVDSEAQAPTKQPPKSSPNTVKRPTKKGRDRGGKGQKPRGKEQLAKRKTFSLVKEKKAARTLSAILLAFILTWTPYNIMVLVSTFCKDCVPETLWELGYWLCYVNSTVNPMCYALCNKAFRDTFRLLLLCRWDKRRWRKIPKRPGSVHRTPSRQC

Muscarinic acetylcholine receptor M5 (Homo sapiens), sequence (P08912 whole entry, looked up): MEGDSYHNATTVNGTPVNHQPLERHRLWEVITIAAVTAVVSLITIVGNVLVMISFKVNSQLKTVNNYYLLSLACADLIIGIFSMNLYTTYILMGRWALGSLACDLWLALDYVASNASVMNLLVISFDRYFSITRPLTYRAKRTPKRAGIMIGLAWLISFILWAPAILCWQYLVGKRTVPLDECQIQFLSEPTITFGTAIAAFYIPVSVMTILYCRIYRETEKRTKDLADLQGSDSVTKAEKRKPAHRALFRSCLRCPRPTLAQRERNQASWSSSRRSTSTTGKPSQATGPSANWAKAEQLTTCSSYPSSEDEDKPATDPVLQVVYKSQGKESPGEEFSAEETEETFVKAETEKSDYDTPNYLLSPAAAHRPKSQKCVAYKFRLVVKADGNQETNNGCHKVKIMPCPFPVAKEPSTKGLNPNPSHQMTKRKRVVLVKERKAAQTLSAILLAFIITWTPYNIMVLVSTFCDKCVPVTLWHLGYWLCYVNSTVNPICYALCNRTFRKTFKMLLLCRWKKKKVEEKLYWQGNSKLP
Muscarinic acetylcholine receptor M3 (Homo sapiens), sequence (P20309 whole entry, looked up): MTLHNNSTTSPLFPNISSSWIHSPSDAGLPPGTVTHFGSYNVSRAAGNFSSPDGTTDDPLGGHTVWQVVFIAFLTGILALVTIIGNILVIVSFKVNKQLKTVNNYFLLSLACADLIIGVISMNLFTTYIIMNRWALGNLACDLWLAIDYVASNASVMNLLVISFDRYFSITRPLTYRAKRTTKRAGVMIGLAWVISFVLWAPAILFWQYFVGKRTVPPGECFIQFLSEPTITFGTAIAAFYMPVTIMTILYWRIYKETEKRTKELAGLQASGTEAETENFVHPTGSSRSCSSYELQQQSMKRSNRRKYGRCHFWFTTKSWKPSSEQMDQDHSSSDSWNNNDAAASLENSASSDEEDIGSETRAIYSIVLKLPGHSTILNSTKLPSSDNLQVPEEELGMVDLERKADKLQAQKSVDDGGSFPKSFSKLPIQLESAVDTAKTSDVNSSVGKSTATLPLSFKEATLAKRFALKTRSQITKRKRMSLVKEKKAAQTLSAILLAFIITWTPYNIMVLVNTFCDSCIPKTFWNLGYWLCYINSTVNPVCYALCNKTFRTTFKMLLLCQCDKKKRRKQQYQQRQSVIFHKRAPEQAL

In general, EC50 refers to the concentration needed to bring the measured effect to its halfway point. As for `COc1ccc(CN2C(=O)C(=O)c3ccc(OC(F)(F)F)cc32)cc1`, the concentration for a half-maximal effect (EC50) amounted to 10.3 µM in assay [1] and 5.68 µM in assay [2].

Take `O=C1C(=O)N(Cc2ccc(Br)cc2)c2ccccc21`: the EC50 was 6.04 µM in assay [3], 6.38 µM in assay [1] and 4.08 µM in assay [2].

Consider `COc1ccccc1-c1ccc(CN2C(=O)C(=O)c3cc(OC(F)(F)F)ccc32)cc1`, for which the EC50 in assay [2] worked out at 3.86 µM.

For `O=C1C(=O)N(Cc2ccc(Oc3ccccc3)cc2)c2ccc(OC(F)(F)F)cc21`, the EC50 in assay [2] was found to be 1.92 µM.

Take `COc1ccc(CN2C(=O)C(=O)c3cc(OC(F)(F)F)ccc32)cc1`: the figures for the concentration for a half-maximal effect (EC50) in assay [1] and in assay [2] were 109 µM and 1.16 µM, respectively.

For the molecule `O=C1C(=O)N(Cc2ccc(-c3ccc(Cl)nc3)cc2)c2ccc(OC(F)(F)F)cc21`, in assay [2], the EC50 was 4.83 µM.

Turning to `O=C1C(=O)N(Cc2ccc(-c3ccc(F)nc3)cc2)c2ccc(OC(F)(F)F)cc21`, in assay [2], the half-maximal effective concentration (EC50) turned out to be 3.59 µM.

With `Cn1cc(-c2ccc(CN3C(=O)C(=O)c4cc(OC(F)(F)F)ccc43)cc2)cn1`, the EC50 in assay [2] was determined as 3.26 µM.

Consider `O=C1C(=O)N(Cc2ccc(-c3ccsc3)cc2)c2ccc(OC(F)(F)F)cc21`, for which, in assay [2], the 50% effective concentration (EC50) was 2.77 µM.

`O=C1C(=O)N(Cc2ccc(-c3ccccc3)cc2)c2cc(OC(F)(F)F)ccc21`: the figures for the EC50 in assay [1] and in assay [2] were 3.07 µM and 2.65 µM, respectively.

As to `O=C1C(=O)N(Cc2ccc(-c3ccccc3)cc2)c2ccc(OC(F)(F)F)cc21`, in assay [2], the EC50 worked out at 2.66 µM.
